# Experimental data from ChEMBL document CHEMBL2321793, “Discovery of a novel broad-spectrum antifungal agent derived from albaconazole” (ACS Med Chem Lett, 2013).
# Columns and labels:
# Candida albicans [1] = test: Antifungal activity against fluconazole-resistant Candida albicans DSY735 after 24 hrs by spectrofluorometric analysis; assay type: functional; details: DSY735, 24 h
# Candida parapsilosis [2] = test: Antifungal activity against acquired-resistant Candida parapsilosis CAPA2 after 24 hrs by spectrofluorometric analysis; assay type: functional; details: Lodderomyces parapsilosis, CAPA2, 24 h
# Candida albicans [3] = test: Antifungal activity against fluconazole-susceptible Candida albicans CAAL93 after 24 hrs by spectrofluorometric analysis; assay type: functional; details: CAAL93, 24 h
# Candida parapsilosis [4] = test: Antifungal activity against acquired-resistant Candida parapsilosis CAPA1 after 24 hrs by spectrofluorometric analysis; assay type: functional; details: Lodderomyces parapsilosis, CAPA1, 24 h
# Nakaseomyces glabratus = test: Antifungal activity against Candida glabrata CAGL2 after 24 hrs by spectrofluorometric analysis; assay type: functional; details: CAGL2, 24 h
# Candida albicans [5] = test: Antifungal activity against fluconazole-susceptible Candida albicans CAAL97 after 24 hrs by spectrofluorometric analysis; assay type: functional; details: CAAL97, 24 h
# Pichia kudriavzevii [6] = test: Antifungal activity against Candida krusei CAKR8 after 24 hrs by spectrofluorometric analysis; assay type: functional; details: CAKR8, 24 h
# Candida albicans [7] = test: Antifungal activity against fluconazole-resistant Candida albicans DSY292 after 24 hrs by spectrofluorometric analysis; assay type: functional; details: DSY292, 24 h
# Pichia kudriavzevii [8] = test: Antifungal activity against Candida krusei CAKR7 after 24 hrs by spectrofluorometric analysis; assay type: functional; details: CAKR7, 24 h
# Aspergillus fumigatus [9] = test: Antifungal activity against Aspergillus fumigatus ASFU7 after 48 hrs by M38 method; assay type: functional; details: ASFU7, 48 h
# Aspergillus fumigatus [10] = test: Antifungal activity against Aspergillus fumigatus ASFU20 after 48 hrs by M38 method; assay type: functional; details: ASFU20, 48 h
# [11] = target: T1, Lanosterol 14-alpha demethylase (Candida albicans (strain SC5314 / ATCC MYA-2876) (Yeast), UniProt P10613); test: Inhibition of CYP51 in fluconazole-susceptible Candida albicans CAAL93 assessed as 14-methyl-3,6-diol level at 22 ng/mL after 2 hrs; design: scale not given: the % may be the effect or the level left
# T1 sequence (P10613 whole entry): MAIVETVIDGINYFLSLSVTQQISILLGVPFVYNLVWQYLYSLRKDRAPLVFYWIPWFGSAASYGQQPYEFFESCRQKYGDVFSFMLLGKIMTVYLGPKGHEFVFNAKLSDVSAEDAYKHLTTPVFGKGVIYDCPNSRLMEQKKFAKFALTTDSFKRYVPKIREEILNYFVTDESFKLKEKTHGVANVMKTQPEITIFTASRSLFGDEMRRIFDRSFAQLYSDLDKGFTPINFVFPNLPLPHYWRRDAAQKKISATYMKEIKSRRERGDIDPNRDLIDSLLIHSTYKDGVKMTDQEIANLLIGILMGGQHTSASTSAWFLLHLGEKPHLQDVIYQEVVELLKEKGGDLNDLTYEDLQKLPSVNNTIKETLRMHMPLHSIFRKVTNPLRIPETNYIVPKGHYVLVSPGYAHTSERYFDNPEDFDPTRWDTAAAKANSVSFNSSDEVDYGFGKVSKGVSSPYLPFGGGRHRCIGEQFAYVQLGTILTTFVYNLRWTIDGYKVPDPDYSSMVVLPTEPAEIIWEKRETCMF
# Aspergillus fumigatus [12] = test: Antifungal activity against Aspergillus fumigatus ASFU23 after 48 hrs by M38 method; assay type: functional; details: ASFU23, 48 h
# [13] = target: T1, Lanosterol 14-alpha demethylase; test: Inhibition of CYP51 in fluconazole-susceptible Candida albicans CAAL93 assessed as ergosterol level at 22 ng/mL after 2 hrs; design: scale not given: the % may be the effect or the level left
# [14] = target: T1, Lanosterol 14-alpha demethylase; test: Inhibition of CYP51 in fluconazole-susceptible Candida albicans CAAL93 assessed as 14-methyfecosterol level at 4.5 ng/mL after 2 hrs; design: scale not given: the % may be the effect or the level left
# Rhizomucor miehei = test: Antifungal activity against Rhizomucor miehei RHMI1 after 48 hrs by broth microdilution test
# [15] = target: T1, Lanosterol 14-alpha demethylase; test: Inhibition of CYP51 in fluconazole-susceptible Candida albicans CAAL93 assessed as ergosterol level after 2 hrs
# [16] = Antifungal activity against Scedosporium sp. SCSP1 after 48 hrs by broth microdilution test; assay type: functional
# [17] = target: T1, Lanosterol 14-alpha demethylase; test: Inhibition of CYP51 in fluconazole-susceptible Candida albicans CAAL93 assessed as eburicol level at 22 ng/mL after 2 hrs; design: scale not given: the % may be the effect or the level left
# [18] = target: T1, Lanosterol 14-alpha demethylase; test: Inhibition of CYP51 in fluconazole-susceptible Candida albicans CAAL93 assessed as zymosterol level at 4.5 ng/mL after 2 hrs; design: scale not given: the % may be the effect or the level left
# [19] = target: T1, Lanosterol 14-alpha demethylase; test: Inhibition of CYP51 in fluconazole-susceptible Candida albicans CAAL93 assessed as 14-methyfecosterol level at 22 ng/mL after 2 hrs; design: scale not given: the % may be the effect or the level left
# Aspergillus fumigatus [20] = test: Antifungal activity against Aspergillus fumigatus ASFU19 after 48 hrs by M38 method; assay type: functional; details: ASFU19, 48 h
# [21] = target: T1, Lanosterol 14-alpha demethylase; test: Inhibition of CYP51 in fluconazole-susceptible Candida albicans CAAL93 assessed as eburicol level at 4.5 ng/mL after 2 hrs; design: scale not given: the % may be the effect or the level left
# [22] = Antifungal activity against Rhizomucor pusillus RHPU1 after 48 hrs by broth microdilution test; assay type: functional
# [23] = target: T1, Lanosterol 14-alpha demethylase; test: Inhibition of CYP51 in fluconazole-susceptible Candida albicans CAAL93 assessed as lanosterol level at 22 ng/mL after 2 hrs; design: scale not given: the % may be the effect or the level left
# [24] = target: T1, Lanosterol 14-alpha demethylase; test: Inhibition of CYP51 in fluconazole-susceptible Candida albicans CAAL93 assessed as episterol level at 4.5 ng/mL after 2 hrs; design: scale not given: the % may be the effect or the level left
# [25] = target: T1, Lanosterol 14-alpha demethylase; test: Inhibition of CYP51 in fluconazole-susceptible Candida albicans CAAL93 assessed as 14-methylepisterol level at 22 ng/mL after 2 hrs; design: scale not given: the % may be the effect or the level left
# [26] = target: T1, Lanosterol 14-alpha demethylase; test: Inhibition of CYP51 in fluconazole-susceptible Candida albicans CAAL93 assessed as lanosterol level at 4.5 ng/mL after 2 hrs; design: scale not given: the % may be the effect or the level left
# [27] = target: T1, Lanosterol 14-alpha demethylase; test: Inhibition of CYP51 in fluconazole-susceptible Candida albicans CAAL93 assessed as 14-methylepisterol level at 4.5 ng/mL after 2 hrs; design: scale not given: the % may be the effect or the level left
# Candida albicans [28] = test: Antifungal activity against fluconazole-susceptible Candida albicans CAAL93 infected in Swiss mouse assessed as host survival at 15 mg/kg, po qd for 5 days measured after 13 days; assay type: functional
# In short: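 Transiently neutropenic Swiss mice were infected intravenously with C. albicans CAAL93 blastoconidia. Oral dosing began 1 h post-infection at 15 mg/kg body weight, in 5% DMSO, once daily for 5 consecutive days. Controls received 100 μL 0.9% saline with 5% DMSO. The read-out was survival rate on day 13 after infection, compared by log-rank test.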
# Aspergillus fumigatus [29] = test: Antifungal activity against Aspergillus fumigatus ASFU17 after 48 hrs by M38 method; assay type: functional; details: ASFU17, 48 h
# Aspergillus fumigatus [30] = test: Antifungal activity against Aspergillus fumigatus ASFU13 after 48 hrs by M38 method; assay type: functional; details: ASFU13, 48 h
# [31] = target: T1, Lanosterol 14-alpha demethylase; test: Inhibition of CYP51 in fluconazole-susceptible Candida albicans CAAL93 assessed as ergosterol level at 4.5 ng/mL after 2 hrs; design: scale not given: the % may be the effect or the level left
SMILES,MIC (Candida albicans [1]),MIC (Candida parapsilosis [2]),MIC (Candida albicans [3]),MIC (Candida parapsilosis [4]),MIC (Nakaseomyces glabratus),MIC (Candida albicans [5]),MIC (Pichia kudriavzevii [6]),MIC (Candida albicans [7]),MIC (Pichia kudriavzevii [8]),MIC (Aspergillus fumigatus [9]),MIC (Aspergillus fumigatus [10]),MIC (Aspergillus fumigatus [12]),MIC (Rhizomucor miehei),MIC [16],MIC (Aspergillus fumigatus [20]),MIC [22],MIC (Aspergillus fumigatus [29]),MIC (Aspergillus fumigatus [30]),also measured
C[C@@H](n1cnc2ccc3ncsc3c2c1=O)[C@](O)(Cn1cncn1)c1ccc(F)cc1F,1.43 µg/mL,< 0.001 µg/mL,0.003 µg/mL,0.006 µg/mL,0.095 µg/mL,< 0.001 µg/mL,2.5 µg/mL,5 µg/mL,5 µg/mL,> 43 µg/mL,–,–,–,–,–,–,–,–,–
C[C@@H](n1cnc2cc3scnc3cc2c1=O)[C@](O)(Cn1cncn1)c1ccc(F)cc1F,0.118 µg/mL,0.127 µg/mL,0.011 µg/mL,0.013 µg/mL,0.068 µg/mL,< 0.001 µg/mL,< 0.005 µg/mL,0.94 µg/mL,0.182 µg/mL,0.28 µg/mL,4.5 µg/mL,0.27 µg/mL,2 µg/mL,1 µg/mL,2.1 µg/mL,1 µg/mL,2.2 µg/mL,3.1 µg/mL,Activity [11]: 5.4%; Activity [13]: 5.4%; Activity [14]: 3.8%; inhibition (INH) [15]: Dose-dependent effect; Activity [17]: 20.4%; Activity [18]: 2%; Activity [19]: 11.4%; Activity [21]: 4.4%; Activity [23]: 41.6%; Activity [24]: 2.9%; Activity [25]: 15.7%; Activity [26]: 29.9%; Activity [27]: 5.9%; survival at 15 mg/kg (Candida albicans [28]): 75%; Activity [31]: 51.1%
C[C@@H](n1cnc2cc(Cl)ccc2c1=O)[C@](O)(Cn1cncn1)c1ccc(F)cc1F [ALBACONAZOLE],0.063 µg/mL,0.011 µg/mL,0.003 µg/mL,0.018 µg/mL,0.065 µg/mL,< 0.001 µg/mL,0.005 µg/mL,< 0.043 µg/mL,0.022 µg/mL,0.23 µg/mL,1.2 µg/mL,0.22 µg/mL,1 µg/mL,0.5 µg/mL,2 µg/mL,0.5 µg/mL,2.1 µg/mL,1.1 µg/mL,–
OC(Cn1cncn1)(Cn1cncn1)c1ccc(F)cc1F [FLUCONAZOLE],11 µg/mL,> 30 µg/mL,0.062 µg/mL,> 30 µg/mL,7.7 µg/mL,0.018 µg/mL,12.9 µg/mL,21 µg/mL,> 30 µg/mL,–,–,–,–,–,–,–,–,–,–
CCC(C)n1ncn(-c2ccc(N3CCN(c4ccc(OCC5COC(Cn6cncn6)(c6ccc(Cl)cc6Cl)O5)cc4)CC3)cc2)c1=O (centres undefined) [ITRACONAZOLE],–,–,–,–,–,–,–,–,–,0.42 µg/mL,> 71 µg/mL,> 71 µg/mL,–,–,> 71 µg/mL,–,> 71 µg/mL,> 71 µg/mL,–
C[C@@H](c1ncncc1F)[C@](O)(Cn1cncn1)c1ccc(F)cc1F [VORICONAZOLE],0.101 µg/mL,0.905 µg/mL,0.005 µg/mL,0.925 µg/mL,0.061 µg/mL,< 0.003 µg/mL,< 0.003 µg/mL,1.1 µg/mL,0.549 µg/mL,0.15 µg/mL,< 0.35 µg/mL,0.18 µg/mL,8 µg/mL,0.125 µg/mL,3 µg/mL,2 µg/mL,0.25 µg/mL,< 0.35 µg/mL,–
